ChEMBL document CHEMBL1125469, “"Mixed inhibitor-prodrug" as a new approach toward systemically active inhibitors of enkephalin-degrading enzymes” (1992)

Legend:
Type in all cases: functional
Mus musculus [1] = test: Compound was evaluated for the antinociceptive response after intravenous administration using hot-plat test (55+/-1 degree Celsius) in mice (for jump latency time) at the dose of 0.75*10e-6 mol/mice and 0.46*10e-6 mol/mice respectively
Method in brief: (§1)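 Mice on a hot plate held at 55 ± 0.5 °C inside a glass cylinder, tested 15 min after iv dosing. Read-out was latency to jump, with a 240 s cutoff. % analgesia = (test − control latency)/(cutoff − control latency) × 100. Groups compared by ANOVA followed by Dunnett's t test.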

Mus musculus [2] = test: Compound was evaluated for the percentage of analgesic effect in mice at the time of 15 min after intravenous administration of dose 0.75*10e-6 mol/mice and 0.46*10e-6 mol/mice respectively; method in brief: as §1
Mus musculus [3] = test: Compound (20 mg/kg) was evaluated for the antinociceptive response after intravenous administration using hot-plat test (55+/-1 degree Celsius) in mice(for jump latency time) at the dose of 0.57*10e-6 mol/mouse; method in brief: as §1
Mus musculus [4] = test: Compound (20 mg/kg) was evaluated for the percentage of analgesic effect in mice at the time of 15 min after intravenous administration of dose 0.57*10e-6 mol/mouse; method in brief: as §1
Mus musculus [5] = test: Compound was evaluated for the antinociceptive response after intravenous administration using hot-plat test (55+/-1 degree Celsius) in mice (for jump latency time) at the dose of 10 mg/kg; method in brief: as §1
Mus musculus [6] = test: Compound was evaluated for the antinociceptive response after intravenous administration using hot-plat test (55+/-1 degree Celsius) in mice (for jump latency time) at the dose of 5 mg/kg; method in brief: as §1
Mus musculus [7] = test: Compound was evaluated for the antinociceptive response after intravenous administration using hot-plat test (55+/-1 degree Celsius) in mice (for jump latency time) at the dose of 0 mg/kg; method in brief: as §1
Mus musculus [8] = test: Compound was evaluated for the percentage of analgesic effect in mice at the time of 15 min after intravenous administration of dose 10 mg/kg; method in brief: as §1
Mus musculus [9] = test: Compound was evaluated for the antinociceptive response after intravenous administration using hot-plat test (55+/-1 degree Celsius) in mice (for jump latency time) at the dose of 1 mg/kg; method in brief: as §1
Mus musculus [10] = test: Compound was evaluated for the percentage of analgesic effect in mice at the time of 15 min after intravenous administration of dose 5 mg/kg; method in brief: as §1
Mus musculus [11] = test: Compound was evaluated for the percentage of analgesic effect in mice at the time of 15 min after intravenous administration of dose 1 mg/kg; method in brief: as §1

Row | Compound | Jump latency time (Mus musculus [5]) [s] | Jump latency time (Mus musculus [6]) [s] | Jump latency time (Mus musculus [7]) [s] | Analgesia (Mus musculus [8]) [%] | also measured
1 | CSCCC(N)CSSCC(N)CCSC.O=C(NC(Cc1ccccc1)C(=O)OCc1ccccc1)C(CSSCC(Cc1ccccc1)C(=O)NC(Cc1ccccc1)C(=O)OCc1ccccc1)Cc1ccccc1 (stereo not given) | – | – | – | – | Jump latency time (Mus musculus [1]): 126 s; Analgesia (Mus musculus [2]): 32.2%
2 | CSCCC(N)CSSCC(Cc1ccccc1)C(=O)NC(Cc1ccccc1)C(=O)OCc1ccccc1 (stereo not given) | – | – | – | – | Jump latency time (Mus musculus [3]): 236 s; Analgesia (Mus musculus [4]): 92.1%
3 | N[C@H](CSC(=O)CCC(=O)SCC(Cc1ccccc1)C(=O)NCC(=O)OCc1ccccc1)Cc1ccccc1 (stereo not given in full) | 71.7 | 46.5 | 48.7 | 12 | –
4 | CC(=O)SCC(Cc1ccccc1)C(=O)NCC(=O)SC[C@@H](N)Cc1ccccc1 (stereo not given in full) | 143 | 80.4 | 56.7 | 63 | Jump latency time (Mus musculus [9]): 74.1 s; Analgesia (Mus musculus [10]): 13%; Analgesia (Mus musculus [11]): 9%
